Experimental data taken from ChEMBL document CHEMBL1806396, “Development of potent B-RafV600E inhibitors containing an arylsulfonamide headgroup” (Bioorg Med Chem Lett, 2011).
pEC50, pIC50: −log10 of the molar value.

How the values were obtained:
[1] = molecular target: T1, Serine/threonine-protein kinase B-raf (Homo sapiens, UniProt P15056, V600E); assay: Inhibition of B-Raf V600E mutant in human SK-MEL-28 cells assessed as reduction of ERK phosphorylation after 1 hr; type: cell-based
Method in brief: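 SKMEL28 cells (EMEM + 10% FBS) plated at 20,000 cells/well; 10-point dilution 20 µM to 0.001 µM, final DMSO 0.2%, 1 h. Fixed in 3.7% formaldehyde, permeabilized with 0.1% Triton X-100. Anti-ERK and anti-phospho-ERK primaries overnight at 4 °C, IR-dye secondaries 1 h, in-cell western on LiCor Odyssey. % inhibition of ERK phosphorylation vs control; IC50 by 4-parameter fit; means of 2–5 experiments.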

[2] = molecular target: T1, Serine/threonine-protein kinase B-raf; assay: Inhibition of B-Raf V600E mutant
SK-MEL-28 = assay: Antiproliferative activity against human SK-MEL-28 cells expressing B-Raf V600E mutant after 3 days by CellTiter-Glo assay; type: functional, cell-based
Method in brief: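 SKMEL28 melanoma cells grown in EMEM + 10% FBS, 1% pen-strep, 1% sodium pyruvate, 37 °C, humidified 5% CO2; plated 500 cells/well. 10-point dilution 20 µM down to 0.001 µM, final DMSO 0.2%, 3 days. Total ATP read by CellTiter-Glo as cell-number surrogate. % growth inhibition vs control wells; IC50 by 4-parameter fit; mean of two experiments.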

[3] = molecular target: Tyrosine-protein kinase Lyn (Homo sapiens, UniProt P07948); assay: Inhibition of Lyn
Tyrosine-protein kinase Lyn, sequence (P07948 whole entry): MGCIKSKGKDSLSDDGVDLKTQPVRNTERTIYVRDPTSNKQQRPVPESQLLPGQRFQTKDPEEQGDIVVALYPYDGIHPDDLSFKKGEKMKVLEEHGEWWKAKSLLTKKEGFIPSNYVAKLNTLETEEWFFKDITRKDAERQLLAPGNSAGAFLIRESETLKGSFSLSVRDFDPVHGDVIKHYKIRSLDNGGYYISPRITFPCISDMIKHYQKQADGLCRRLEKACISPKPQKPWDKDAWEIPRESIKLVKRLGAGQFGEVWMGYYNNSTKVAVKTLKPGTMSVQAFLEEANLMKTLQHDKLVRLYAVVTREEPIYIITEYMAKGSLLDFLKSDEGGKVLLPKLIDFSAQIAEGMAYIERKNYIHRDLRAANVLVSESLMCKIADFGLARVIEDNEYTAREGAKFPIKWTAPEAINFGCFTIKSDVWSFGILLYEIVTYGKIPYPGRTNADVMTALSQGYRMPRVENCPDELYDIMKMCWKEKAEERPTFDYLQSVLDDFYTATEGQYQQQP

[4] = molecular target: Tyrosine-protein kinase Lck (Homo sapiens, UniProt P06239); assay: Inhibition of Lck
Tyrosine-protein kinase Lck, sequence (P06239 whole entry): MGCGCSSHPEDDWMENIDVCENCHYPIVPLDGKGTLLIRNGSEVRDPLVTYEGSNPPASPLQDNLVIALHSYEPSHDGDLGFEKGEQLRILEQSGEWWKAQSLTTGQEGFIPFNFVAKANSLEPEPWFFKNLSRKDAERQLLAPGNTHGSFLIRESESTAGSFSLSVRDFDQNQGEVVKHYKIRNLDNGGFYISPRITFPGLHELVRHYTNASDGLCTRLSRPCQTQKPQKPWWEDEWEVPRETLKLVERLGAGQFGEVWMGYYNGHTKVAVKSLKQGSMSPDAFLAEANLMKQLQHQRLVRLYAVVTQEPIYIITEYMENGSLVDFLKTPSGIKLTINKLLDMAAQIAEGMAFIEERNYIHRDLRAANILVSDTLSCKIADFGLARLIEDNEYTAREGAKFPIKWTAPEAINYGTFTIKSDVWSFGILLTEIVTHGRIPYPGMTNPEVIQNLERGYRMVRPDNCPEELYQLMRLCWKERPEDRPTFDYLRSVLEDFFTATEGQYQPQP

[5] = molecular target: Receptor tyrosine-protein kinase erbB-4 (Homo sapiens, UniProt Q15303); assay: Inhibition of ErbB4
Receptor tyrosine-protein kinase erbB-4, sequence (Q15303 whole entry): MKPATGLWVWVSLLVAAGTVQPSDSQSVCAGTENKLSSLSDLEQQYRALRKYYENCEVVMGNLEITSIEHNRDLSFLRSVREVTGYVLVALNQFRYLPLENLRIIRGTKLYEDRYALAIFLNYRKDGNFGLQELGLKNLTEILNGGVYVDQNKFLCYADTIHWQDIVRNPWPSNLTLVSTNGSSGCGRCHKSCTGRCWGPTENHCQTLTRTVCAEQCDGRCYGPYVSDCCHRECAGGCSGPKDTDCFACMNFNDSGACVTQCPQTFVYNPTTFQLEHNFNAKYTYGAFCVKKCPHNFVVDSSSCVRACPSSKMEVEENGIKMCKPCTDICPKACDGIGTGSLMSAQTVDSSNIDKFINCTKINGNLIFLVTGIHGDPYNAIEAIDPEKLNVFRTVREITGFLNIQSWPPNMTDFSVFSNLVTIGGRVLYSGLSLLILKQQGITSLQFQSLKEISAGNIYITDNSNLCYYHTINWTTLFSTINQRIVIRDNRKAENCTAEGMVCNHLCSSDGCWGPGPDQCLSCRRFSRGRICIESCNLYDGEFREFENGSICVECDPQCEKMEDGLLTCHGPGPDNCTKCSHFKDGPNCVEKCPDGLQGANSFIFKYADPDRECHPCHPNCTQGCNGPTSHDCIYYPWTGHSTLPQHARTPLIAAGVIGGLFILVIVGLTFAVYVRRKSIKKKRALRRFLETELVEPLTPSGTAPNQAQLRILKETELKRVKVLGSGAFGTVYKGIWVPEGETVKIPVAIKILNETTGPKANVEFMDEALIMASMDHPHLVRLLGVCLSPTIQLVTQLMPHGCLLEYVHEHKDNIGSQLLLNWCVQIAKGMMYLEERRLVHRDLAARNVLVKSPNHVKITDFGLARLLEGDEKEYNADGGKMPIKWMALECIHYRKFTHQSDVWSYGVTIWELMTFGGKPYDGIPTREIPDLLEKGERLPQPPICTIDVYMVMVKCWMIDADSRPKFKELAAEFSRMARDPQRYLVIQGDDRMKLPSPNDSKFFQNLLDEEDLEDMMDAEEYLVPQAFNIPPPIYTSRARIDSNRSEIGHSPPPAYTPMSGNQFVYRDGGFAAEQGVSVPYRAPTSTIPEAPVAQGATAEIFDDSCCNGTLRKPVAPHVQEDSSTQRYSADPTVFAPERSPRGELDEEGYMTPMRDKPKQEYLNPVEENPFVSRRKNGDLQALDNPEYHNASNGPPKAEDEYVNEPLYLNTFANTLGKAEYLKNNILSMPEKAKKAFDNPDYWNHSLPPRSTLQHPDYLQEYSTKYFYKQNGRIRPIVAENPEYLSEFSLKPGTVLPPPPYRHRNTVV

TGF-beta receptor type-1 = molecular target: T2, TGF-beta receptor type-1 (Homo sapiens, UniProt P36897); assay: Inhibition of ALK5
T2 sequence (P36897 whole entry): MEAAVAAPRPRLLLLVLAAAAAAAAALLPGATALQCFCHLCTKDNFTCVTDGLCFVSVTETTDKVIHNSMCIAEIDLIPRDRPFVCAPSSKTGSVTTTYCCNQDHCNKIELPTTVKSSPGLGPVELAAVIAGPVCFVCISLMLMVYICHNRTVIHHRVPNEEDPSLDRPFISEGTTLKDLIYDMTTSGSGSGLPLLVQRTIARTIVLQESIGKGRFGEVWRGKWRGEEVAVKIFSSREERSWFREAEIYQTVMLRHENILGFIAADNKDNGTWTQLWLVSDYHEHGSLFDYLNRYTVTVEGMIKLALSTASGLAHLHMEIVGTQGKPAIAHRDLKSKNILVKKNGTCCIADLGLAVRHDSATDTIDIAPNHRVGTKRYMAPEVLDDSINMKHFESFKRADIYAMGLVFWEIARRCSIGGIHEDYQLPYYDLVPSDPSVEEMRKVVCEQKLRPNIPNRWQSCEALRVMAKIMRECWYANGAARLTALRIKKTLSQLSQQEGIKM

[6] = molecular target: Tyrosine-protein kinase BTK (Homo sapiens, UniProt Q06187); assay: Inhibition of Btk
Tyrosine-protein kinase BTK, sequence (Q06187 whole entry): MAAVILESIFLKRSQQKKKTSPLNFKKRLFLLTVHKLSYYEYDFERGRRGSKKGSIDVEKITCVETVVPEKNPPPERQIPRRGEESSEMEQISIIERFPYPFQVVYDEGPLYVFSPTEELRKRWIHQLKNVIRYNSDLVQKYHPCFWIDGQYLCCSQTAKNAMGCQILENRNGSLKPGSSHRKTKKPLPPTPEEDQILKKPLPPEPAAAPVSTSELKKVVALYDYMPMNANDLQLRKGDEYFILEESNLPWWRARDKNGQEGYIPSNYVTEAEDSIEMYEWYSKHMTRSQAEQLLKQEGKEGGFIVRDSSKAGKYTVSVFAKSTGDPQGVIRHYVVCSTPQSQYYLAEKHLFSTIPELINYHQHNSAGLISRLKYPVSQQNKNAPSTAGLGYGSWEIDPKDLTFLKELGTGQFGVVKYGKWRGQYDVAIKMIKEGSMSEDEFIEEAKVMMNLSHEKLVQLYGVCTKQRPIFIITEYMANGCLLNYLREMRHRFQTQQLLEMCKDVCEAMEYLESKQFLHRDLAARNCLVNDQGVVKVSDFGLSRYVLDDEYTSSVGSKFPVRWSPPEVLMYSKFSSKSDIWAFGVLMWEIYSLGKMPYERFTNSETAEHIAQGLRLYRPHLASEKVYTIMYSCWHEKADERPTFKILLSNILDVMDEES

Activin receptor type-2B = Activin receptor type-2B (Homo sapiens, UniProt Q13705); assay: Inhibition of ACTR-2B
Activin receptor type-2B, sequence (Q13705 whole entry): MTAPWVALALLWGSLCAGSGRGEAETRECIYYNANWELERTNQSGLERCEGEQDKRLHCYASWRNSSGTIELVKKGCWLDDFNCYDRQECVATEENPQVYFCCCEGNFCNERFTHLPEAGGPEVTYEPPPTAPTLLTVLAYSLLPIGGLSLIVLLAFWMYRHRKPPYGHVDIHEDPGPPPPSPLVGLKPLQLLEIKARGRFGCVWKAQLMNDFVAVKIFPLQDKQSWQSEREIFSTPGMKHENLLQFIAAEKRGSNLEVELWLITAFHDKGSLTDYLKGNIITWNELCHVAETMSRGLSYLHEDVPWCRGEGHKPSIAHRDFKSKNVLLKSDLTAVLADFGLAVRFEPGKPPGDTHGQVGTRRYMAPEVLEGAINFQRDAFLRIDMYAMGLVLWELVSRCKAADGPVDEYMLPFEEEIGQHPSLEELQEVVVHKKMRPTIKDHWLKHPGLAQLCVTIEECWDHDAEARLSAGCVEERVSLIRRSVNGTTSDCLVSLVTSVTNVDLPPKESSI

HFF = assay: Antiproliferative activity against HFF after 3 days by CellTiter-Glo assay; type: cell-based; settings: Homo sapiens, 72 h

T1 sequence (P15056 2-766 V600E limits assumed): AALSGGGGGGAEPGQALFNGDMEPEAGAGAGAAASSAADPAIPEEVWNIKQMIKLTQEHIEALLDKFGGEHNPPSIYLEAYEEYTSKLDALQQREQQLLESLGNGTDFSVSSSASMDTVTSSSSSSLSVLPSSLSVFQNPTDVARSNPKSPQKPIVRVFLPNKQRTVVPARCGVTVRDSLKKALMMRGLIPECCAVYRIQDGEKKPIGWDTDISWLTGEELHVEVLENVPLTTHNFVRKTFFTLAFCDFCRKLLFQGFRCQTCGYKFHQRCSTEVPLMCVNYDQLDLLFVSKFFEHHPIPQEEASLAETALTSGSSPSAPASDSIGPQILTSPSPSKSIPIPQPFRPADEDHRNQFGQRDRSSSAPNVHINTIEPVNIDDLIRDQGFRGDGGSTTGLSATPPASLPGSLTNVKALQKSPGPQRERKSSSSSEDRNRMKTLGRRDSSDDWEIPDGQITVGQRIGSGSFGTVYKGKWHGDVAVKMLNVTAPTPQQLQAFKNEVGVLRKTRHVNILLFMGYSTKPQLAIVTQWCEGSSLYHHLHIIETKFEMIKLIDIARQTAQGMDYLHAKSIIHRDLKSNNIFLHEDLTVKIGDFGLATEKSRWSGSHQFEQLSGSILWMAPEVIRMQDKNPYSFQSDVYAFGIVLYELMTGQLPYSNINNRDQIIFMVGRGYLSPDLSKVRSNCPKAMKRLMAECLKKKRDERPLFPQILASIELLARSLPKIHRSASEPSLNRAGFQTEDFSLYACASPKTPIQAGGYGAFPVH

Structure (SMILES)	pEC50 [1]	pIC50 [2]	pEC50 (SK-MEL-28; Homo sapiens, SK-MEL-28, 72 h)	other results
CN1CCc2ccc(Nc3nccc(-c4c(-c5cccc(C(=O)Nc6c(F)cccc6F)c5)nc5ccccn45)n3)cc2C1	< 5.66	7.92		
CN1CCc2ccc(Nc3nccc(-c4c(-c5cccc(NC(=O)Nc6c(F)cccc6F)c5)nc5ccccn45)n3)cc2C1	< 4.70	8.30	5.20	
CN1CCc2ccc(Nc3nccc(-c4c(-c5cccc(NC(=O)c6c(F)cccc6F)c5)nc5ccccn45)n3)cc2C1	< 5.00	8.05	5.27	
CN1CCc2ccc(Nc3nccc(-c4c(-c5cccc(NS(=O)(=O)c6ccccc6)c5)nc5ccccn45)n3)cc2C1	7.00	6.88	5.96	
CC(C)c1nc(-c2cccc(NC(=O)c3c(F)cccc3F)c2)c(-c2ccnc(Nc3ccc4c(c3)CN(C)CC4)n2)s1	6.24	8.40	5.56	
CC(C)c1nc(-c2cccc(NS(=O)(=O)c3ccccc3)c2)c(-c2ccnc(Nc3ccc4c(c3)CN(C)CC4)n2)s1	7.28	7.92	6.54	
CC(=O)N1CCN(c2ccc(Nc3nccc(-c4sc(C(C)C)nc4-c4cccc(NS(=O)(=O)c5ccccc5)c4)n3)cn2)CC1	8.15	8.44	7.62	
CCc1nc(-c2cccc(N(C)S(=O)(=O)c3ccccc3)c2)c(-c2ccnc(Nc3ccc(N4CCN(C(C)=O)CC4)nc3)n2)s1	5.33	5.71	5.06	
CCc1nc(-c2cccc(CS(=O)(=O)c3ccccc3)c2)c(-c2ccnc(Nc3ccc(N4CCN(C(C)=O)CC4)nc3)n2)s1	< 4.70	5.87	4.96	
CC(=O)N1CCN(c2ccc(Nc3nccc(-c4sc(C(C)C)nc4-c4cccc(NS(=O)(=O)c5ccccc5F)c4)n3)cn2)CC1	8.40	9.22	8.40	
CC(=O)N1CCN(c2ccc(Nc3nccc(-c4sc(C(C)C)nc4-c4cccc(NS(=O)(=O)c5cccc(F)c5)c4)n3)cn2)CC1	8.00	9.10	8.10	
CC(=O)N1CCN(c2ccc(Nc3nccc(-c4sc(C(C)C)nc4-c4cccc(NS(=O)(=O)c5ccc(F)cc5)c4)n3)cn2)CC1	8.05	8.02	7.16	
CC(=O)N1CCN(c2ccc(Nc3nccc(-c4sc(C(C)C)nc4-c4cccc(NS(=O)(=O)c5cccc(Cl)c5)c4)n3)cn2)CC1	7.68	7.47	7.07	
CC(=O)N1CCN(c2ccc(Nc3nccc(-c4sc(C(C)C)nc4-c4cccc(NS(=O)(=O)c5cc(F)ccc5F)c4)n3)cn2)CC1	8.10	9.22	8.10	
CC(=O)N1CCN(c2ccc(Nc3nccc(-c4sc(C(C)C)nc4-c4cccc(NS(=O)(=O)c5c(F)cccc5F)c4)n3)cn2)CC1	8.00	8.89	7.92	
CC(C)c1nc(-c2cccc(NS(=O)(=O)c3c(F)cccc3F)c2)c(-c2ccnc(Nc3ccc(N4CCOCC4)nc3)n2)s1	8.15	8.92	8.22	
CC(C)c1nc(-c2cccc(NS(=O)(=O)c3c(F)cccc3F)c2F)c(-c2ccnc(Nc3ccc(N4CCOCC4)nc3)n2)s1	7.96	9.30	8.10	
CC(C)c1nc(-c2cc(F)cc(NS(=O)(=O)c3c(F)cccc3F)c2)c(-c2ccnc(Nc3ccc(N4CCOCC4)nc3)n2)s1	7.62	9.05	7.85	
CC(C)c1nc(-c2ccc(F)c(NS(=O)(=O)c3c(F)cccc3F)c2)c(-c2ccnc(Nc3ccc(N4CCOCC4)nc3)n2)s1 [listing 1 of 2 here]	7.64	8.42		pIC50 [3]: 8.00; pIC50 [4]: 8.00; pIC50 [5]: 8.00; pIC50 (TGF-beta receptor type-1): 8.00; pIC50 [6]: 8.00; pIC50 (Activin receptor type-2B): 8.00; pEC50 (SK-MEL-28; sk-mel-28): 7.33
CC(C)c1nc(-c2ccc(F)c(NS(=O)(=O)c3c(F)cccc3F)c2)c(-c2ccnc(Nc3ccc(N4CCOCC4)nc3)n2)s1 [listing 2 of 2 here]			7.28	pEC50 (HFF): 4.81
